Experimental data from ChEMBL document CHEMBL4813982, “Novel pyrazolo[4,3-d]pyrimidine microtubule targeting agents (MTAs): Synthesis, structure-activity relationship, in vitro and in vivo evaluation as antitumor agents” (Bioorg Med Chem Lett, 2021).

What was measured:
Tubulin (Homo sapiens) [1] = molecular target: T1, Tubulin (Homo sapiens) (UniProt P68371+Q9H4B7+P0DPH7+P68366+Q13509+Q71U36+P04350+Q3ZCM7+P07437+P68363+Q9BQE3+Q6PEY2+Q13885+Q9BVA1+Q9BUF5); assay: Inhibition of [3H]colchicine binding to tubulin (unknown origin) at 0.5 uM relative to control; assay type: protein-complex assay
Tubulin (Homo sapiens) [2] = molecular target: T1, Tubulin (Homo sapiens); assay: Inhibition of [3H]colchicine binding to tubulin (unknown origin) at 5 uM relative to control; assay type: protein-complex assay
Tubulin = assay: Inhibition of tubulin assembly (unknown origin); assay type: protein-complex assay, Homo sapiens
NCI/ADR-RES = assay: Antiproliferative activity against human NCI/ADR-RES cells overexpressing Pgp; assay type: functional, cell-based
OVCAR-8 = assay: Antiproliferative activity against human OVCAR-8 cells; assay type: functional, cell-based
[3] = Resistance ratio of IC50 for antiproliferative activity against human NCI/ADR-RES cells expressing Pgp to IC50 for antiproliferative activity against human OVCAR-8 cells; assay type: functional
Outline: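 Resistance ratio: IC50 in Pgp-overexpressing NCI/ADR-RES cells divided by IC50 in parental OVCAR-8 cells.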

Question: What does the source list for `COc1ccc(N(C)c2nc(C)nc3c(Cc4ccccc4)cn(C)c23)cc1`?
Answer: inhibition (Tubulin (Homo sapiens) [1]): 73%; inhibition (Tubulin (Homo sapiens) [2]): 92%; IC50 (Tubulin): 480 nM

Question: Which inhibition (Tubulin (Homo sapiens) [2]) does the source give for `CN(c1ccc(OC(F)(F)F)cc1)c1nc(Cl)nc2cnn(C)c12` here?
Answer: The inhibition was 64%.

Question: What about the IC50 (NCI/ADR-RES) of the same compound?
Answer: Its IC50 is 730 nM.

Question: And the IC50 (OVCAR-8)?
Answer: Its IC50 is 880 nM.

Question: And the “Ratio IC50” value [3]?
Answer: The value was 0.83.

Question: And the IC50 (Tubulin)?
Answer: The IC50 was 2900 nM.

Question: Which inhibition (Tubulin (Homo sapiens) [2]) does the source give for `COc1ccc(Nc2nc(Cl)nc3cnn(C)c23)cc1` here?
Answer: Its inhibition is 7.1%.

Question: And the IC50 (NCI/ADR-RES)?
Answer: The IC50 was over 5000 nM.

Question: What about the IC50 (OVCAR-8) of the same compound?
Answer: The IC50 was over 5000 nM.

Question: And the IC50 (Tubulin)?
Answer: Its IC50 is over 20000 nM.
